This note sets out measurements from ChEMBL document CHEMBL1124949, “4-(1,2,5,6-Tetrahydro-1-alkyl-3-pyridinyl)-2-thiazolamines: a novel class of compounds with central dopamine agonist properties” (J Med Chem, 1990).

Structures are written as SMILES. pIC50: −log10 of the molar value. The source made the active and inactive calls. The rule behind the calls is not given here. A value given as a limit tells only on which side of the number the result lay.

In experiment [1] the test system is Rattus norvegicus. The experiment is described as follows: Inhibition of locomotor activity was determined after oral administration in rat. The class given is functional. The method, boiled down:
(§1)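 Spontaneous exploratory locomotor activity was scored, with motor coordination (ataxia) checked in the same test. ED50 came from four to six doses, with 5–12 animals per dose.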

Experiment [2] deals with T1, D(2) dopamine receptor (Rattus norvegicus, UniProt P61169). Nature of the experiment: Inhibition of [3H]haloperidol binding for Dopamine receptor D2 in rat striatal membranes. (15% inhibition at 10 e-6 M). The class given is cell membranes, Membrane.
T1 sequence (P61169 whole entry): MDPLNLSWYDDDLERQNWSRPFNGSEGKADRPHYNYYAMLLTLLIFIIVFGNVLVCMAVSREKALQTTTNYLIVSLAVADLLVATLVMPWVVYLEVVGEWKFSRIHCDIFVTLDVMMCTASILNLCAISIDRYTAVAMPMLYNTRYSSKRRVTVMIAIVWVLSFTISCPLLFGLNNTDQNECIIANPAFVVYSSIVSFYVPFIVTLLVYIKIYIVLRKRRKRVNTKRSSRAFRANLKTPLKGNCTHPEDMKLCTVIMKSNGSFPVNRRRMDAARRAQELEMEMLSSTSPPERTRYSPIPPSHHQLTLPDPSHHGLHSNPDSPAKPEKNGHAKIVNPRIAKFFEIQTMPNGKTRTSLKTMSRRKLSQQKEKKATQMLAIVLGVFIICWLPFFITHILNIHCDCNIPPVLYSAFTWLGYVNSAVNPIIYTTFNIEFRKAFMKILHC
Experiment [3] deals with Rattus norvegicus. Nature of the experiment: Decrease of DOPA formation effected by 30 mg/kg administered intraperitoneally in the striatum of GBL-treated rats. Type of experiment: functional. To be noted: ip, route intraperitoneal. The method, boiled down: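 Male Long-Evans rats dosed ip 1 h before sacrifice. GBL 750 mg/kg ip given 30 min and NSD 1015 100 mg/kg ip given 25 min before sacrifice. Striatal DOPA measured by HPLC with electrochemical detection. Decrease in DOPA formation at 30 mg/kg ip, n = 4 or 5.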

Experiment [4] concerns Mus musculus. The experiment is described as follows: Inhibition of locomotor activity was determined after intraperitoneal administration in mouse. The class given is functional. The note with it: ip. The method, boiled down:
as §1

Experiment [5] has as its target T1, D(2) dopamine receptor. Nature of the experiment: Inhibition of [3H]haloperidol binding for Dopamine receptor D2 in rat striatal membranes. (2% inhibition at 10 e-6 M). Type of experiment: cell membranes, Membrane.
Experiment [6] has as its system Rattus norvegicus. Nature of the experiment: Reversal of reserpine-induced depression in rat after subcutaneous administration. Type of experiment: functional. Put shortly:
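Rats were pretreated with reserpine 5 mg/kg 24 h before testing, then given drug sc. Locomotor activity was recorded for 30 min starting immediately after dosing.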

Experiment [7] concerns the target T1, D(2) dopamine receptor. The experiment is described as follows: Inhibition of [3H]haloperidol binding for Dopamine receptor D2 in rat striatal membranes. Type of experiment: cell membranes, Membrane.
Experiment [8] addresses T1, D(2) dopamine receptor. Nature of the experiment: Inhibition of [3H]N-propylnorapomorphine binding to Dopamine receptor D2 of rat striatal membranes. Type of experiment: cell membranes, Membrane.
The subject of experiment [9] is Rattus norvegicus. Nature of the experiment: Inhibition of locomotor activity was determined after (sc) administration in rat (40% inhibition was determined at 3 mg/kg). The class given is functional, organism-based. On the set-up: dose 3 mg/kg.
Experiment [10] concerns the target T1, D(2) dopamine receptor. The experiment is described as follows: Inhibition of [3H]haloperidol binding for Dopamine receptor D2 in rat striatal membranes. (25% inhibition at 10 e-6 M). The class given is cell membranes, Membrane.
In experiment [11] the target is T1, D(2) dopamine receptor. The experiment is described as follows: Inhibition of [3H]haloperidol binding for Dopamine receptor D2 in rat striatal membranes. (41% inhibition at 10 e-6 M). The class given is cell membranes, Membrane.
Experiment [12] deals with D(1A) dopamine receptor (Rattus norvegicus, UniProt P18901). Nature of the experiment: Inhibition of binding of [3H]SCH-23390 to Dopamine receptor D1 was determined. Put shortly: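 D1 binding was displaced from [3H]SCH23390. IC50 was fitted by nonlinear regression from four or five concentrations.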
Sequence of D(1A) dopamine receptor (P18901 whole entry): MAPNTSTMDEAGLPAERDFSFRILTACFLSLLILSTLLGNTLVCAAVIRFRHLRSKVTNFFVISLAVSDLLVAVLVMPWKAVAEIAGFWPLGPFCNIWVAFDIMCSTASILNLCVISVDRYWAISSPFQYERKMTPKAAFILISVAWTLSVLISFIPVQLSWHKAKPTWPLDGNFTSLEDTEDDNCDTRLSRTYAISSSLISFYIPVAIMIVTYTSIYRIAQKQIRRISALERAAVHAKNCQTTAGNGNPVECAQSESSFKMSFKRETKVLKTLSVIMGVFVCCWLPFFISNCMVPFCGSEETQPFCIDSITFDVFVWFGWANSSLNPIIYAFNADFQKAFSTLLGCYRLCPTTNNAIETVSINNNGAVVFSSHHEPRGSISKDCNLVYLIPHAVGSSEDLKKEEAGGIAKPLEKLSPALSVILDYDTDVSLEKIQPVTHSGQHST
Experiment [13] deals with Rattus norvegicus. The experiment is described as follows: Percent of rats showing stereotyped behavior at the dose at 3 mg/kg dose level. The class given is functional.
Experiment [14] has as its system Rattus norvegicus. Nature of the experiment: Inhibition of locomotor activity was determined after oral administration in rat(50% inhibition at 3 mg/kg). Type of experiment: functional.
Experiment [15] has as its system Rattus norvegicus. The experiment is described as follows: Reversal of 6-hydroxydopamine induced depression in lesioned rats was determined after dosing for a period of 30 minutes. The class given is functional. To be noted: 0.5 h. Put shortly: (§2)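 Rats received 6-OHDA 200 μg icv plus pargyline 50 mg/kg ip and desmethylimipramine 25 mg/kg ip at least 1 month earlier, giving about 90% brain DA depletion. Drug was given sc and locomotion recorded for 30 min from dosing. ED200 is the dose doubling activity versus unlesioned controls, estimated from three or four doses with six animals per dose.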

In experiment [16] the test system is Rattus norvegicus. Nature of the experiment: Percent inhibition of dopamine neuronal firing in substantia nigra of anesthetized rats after (ip) administration at 2.5 mg/kg. Type of experiment: functional.
Experiment [17] deals with Rattus norvegicus. Nature of the experiment: Percent inhibition of dopamine neuronal firing in substantia nigra of anesthetized rats after (ip) administration at 2.5 mg/kg.
Experiment [18] concerns Rattus norvegicus. Nature of the experiment: Decrease of DOPA formation effected by 30 mg/kg administered intraperitoneally in the striatum of GBL-treated rats. The note with it: at 30 mg/kg.
The test system of experiment [19] is Rattus norvegicus. The experiment is described as follows: Reversal of 6-hydroxydopamine induced depression in lesioned rats after dosing for a period of 30 minutes. The class given is functional. The note with it: 0.5 h. Put shortly: as §2
Experiment [20] deals with Rattus norvegicus. Nature of the experiment: Inhibition of locomotor activity was determined after oral administration at a dose of 1 mg/kg in rat. Type of experiment: functional.
The test system of experiment [21] is Rattus norvegicus. Nature of the experiment: Percent of animals showing stereotyped behavior in rats at 3 mg/kg. The class given is functional.
The test system of experiment [22] is Rattus norvegicus. Nature of the experiment: Percent of animals showing stereotyped behavior in rats at the dose 0.3 mg/kg. The class given is functional.
Experiment [23] concerns the target T1, D(2) dopamine receptor. Nature of the experiment: Inhibition of [3H]haloperidol binding for Dopamine receptor D2 in rat striatal membranes. (36%inhibition at 10 e-6 M). The class given is cell membranes, Membrane.
Setting [24] is: Rattus norvegicus, sc, read-out: ED50.

The ED50 is the midpoint of the dose-response relation. For orientation: pIC50 means the negative decadic logarithm of the IC50, by convention in mol/L. A higher pIC50 goes with a small IC50. By inhibition in vivo is commonly meant the drop in the measured response relative to a control, in per cent. Low readings indicate a response near the control, high ones a response far below the control. `CCCN1CCCC(c2csc(N)n2)C1.Cl.Cl` (stereo unspecified) returned a median effective dose (ED50) in [1] of 18.9 mg/kg. Besides, the negative-log IC50 (pIC50) in experiment [2] is < 6.00. Besides, in experiment [3], 30 mg/kg produced 55% inhibition in vivo.
Regarding `CCCN1CCC=C(c2cnc(N)s2)C1`, in experiment [4], it took a dose of 19.1 mg/kg to reach the 50% effect level (ED50). The pIC50 in experiment [5] is < 6.00.
`CCCN1CCCC(c2cccc(O)c2)C1` (racemic): the figures for the ED50 in experiment [1] and in [6] (setting [24]) were 3 mg/kg and 30 mg/kg, respectively.
`Br.Br.CCCCCN1CCC=C(c2csc(N)n2)C1`: the ED50 in experiment [1] is 15.6 mg/kg; in experiment [6] (setting [24]) it was > 30 mg/kg; in experiment [4], 4.1 mg/kg. Further, the results for the negative-log IC50 (pIC50) in [7] and in experiment [8] were 5.73 and 5.19, respectively. For the same compound, the inhibition in vivo at 30 mg/kg in [3] worked out at 0%.
Regarding `CCCN1CCCC(c2cccc(O)c2)C1` (stereo unspecified) [listing 1 of 2 here], in experiment [6], the ED50 was determined as 30 mg/kg.
For `CCCN1CCCC(c2cccc(O)c2)C1` (stereo unspecified) [listing 2 of 2 here], the ED50 entry in experiment [9] was “inactive”.
As to `CCCCN1CCC=C(c2csc(NC)n2)C1.Cl.Cl`, the figures for the ED50 in experiment [1] and in experiment [4] were 16.7 mg/kg and 4.4 mg/kg, respectively. Further, in experiment [10], the pIC50 was < 6.00.
As to `CCCN1CCC=C(c2csc(C)n2)C1.Cl.Cl`, the negative-log IC50 (pIC50) in experiment [11] is < 6.00. The ED50 in [4] was > 30 mg/kg.
Turning to `Cl.Cl.Nc1nc(C2=CCCN(CCc3ccccc3)C2)cs1`, the ED50 in experiment [1] was 33.6 mg/kg; in [6] (setting [24]) it was 5.8 mg/kg. The pIC50 is 5.97 in experiment [7] and 6.04 in [8].
Take `CCCN1CCC=C(c2csc(NC)n2)C1`: the negative logarithm of the IC50 (pIC50) in experiment [10] is < 6.00; in experiment [8], < 5.00.
In the case of `CCCN1CCC=C(c2csc(N)n2)C1`, the results for the pIC50 in experiment [12], in experiment [7] and in experiment [8] were < 4.30, 6.02 and 6.22, respectively. In addition, in experiment [6] (setting [24]), the median effective dose (ED50) is > 30 mg/kg. In experiment [13], this compound yielded an Animals of 100%. The same compound came in with an ED50 at 3 mg/kg in experiment [14] of 3 mg/kg. In addition, the ED200 in experiment [15] is 0.4 mg/kg. In [16], this compound displayed an inhibition in vivo at 2.5 mg/kg of 100%. This compound displayed an inhibition in vivo at 30 mg/kg in experiment [3] of 100%.
Take `CCCCN1CCC=C(c2csc(N)n2)C1.Cl.Cl`: the ED50 was 5.4 mg/kg in [1] and > 30 mg/kg in experiment [6] (setting [24]). Moreover, the pIC50 is 5.67 in experiment [7] and 5.40 in experiment [8]. Besides, in experiment [16], the inhibition in vivo at 2.5 mg/kg turned out to be 0%. Moreover, testing at 30 mg/kg in experiment [3] gave an inhibition in vivo of 0%.
What is called inhibition is the share of the control response that was lost under treatment. Consider `CCN1CCC=C(c2csc(N)n2)C1`, for which the inhibition in experiment [17] amounted to 96%; in [18] it was 92%. In addition, the ED50 result in experiment [1] was “inactive”. Also, the pIC50 in [7] was 6.02; in experiment [8], 6.39. Also, the ED50 in experiment [6] (setting [24]) is > 30 mg/kg.
With `C=CCN1CCC=C(c2csc(N)n2)C1`, the results for the negative-log IC50 (pIC50) in [12], in experiment [7] and in experiment [8] were < 4.30, 6.36 and 6.59, respectively. The ED200 in experiment [19] was 0.3 mg/kg. The compound further registered an inhibition in vivo at 1 mg/kg in experiment [20] of 30%. The 50% effective dose (ED50) stood at 8.7 mg/kg in experiment [6] (setting [24]) and 2.8 mg/kg in experiment [4]. This compound also gave an Animals in experiment [21] of 100%. Besides, testing at 2.5 mg/kg in [16] gave an inhibition in vivo of 100%. In experiment [3], the inhibition in vivo at 30 mg/kg was 100%.
In the case of `CCCCCCCN1CCC=C(c2csc(N)n2)C1.Cl.Cl`, the 50% effective dose (ED50) in experiment [1] and in experiment [6] (setting [24]) was > 30 mg/kg each time. Besides, the figures for the pIC50 in [7] and in [8] were 5.66 and 5.29, respectively.
As to `CN1CCc2cccc3c2[C@H]1Cc1ccc(O)c(O)c1-3` [APOMORPHINE], the 50% effective dose (ED50) in [6] (setting [24]) was determined as 0.1 mg/kg. Also, in experiment [22], the Animals was 100%.
On to `CCCCCCN1CCC=C(c2csc(N)n2)C1.Cl.Cl`, for which the 50% effective dose (ED50) in experiment [6] (setting [24]) was > 30 mg/kg. The results for the negative logarithm of the IC50 (pIC50) in [23] and in experiment [8] were < 6.00 and 5.27, respectively.
Consider `CN1CCC=C(c2csc(N)n2)C1.Cl.Cl`, for which the inhibition in experiment [17] and in experiment [18] was 100% in each case. Further, the ED50 result in experiment [1] is “inactive”. In experiment [7], this compound showed a pIC50 of 5.98. The 50% effective dose (ED50) in [6] (setting [24]) was > 30 mg/kg.
